The record followed here is ChEMBL document CHEMBL2390915, “Synthesis and biological evaluation of arctigenin ester and ether derivatives as activators of AMPK” (Bioorg Med Chem, 2013).

SMILES strings stand for the structures.

For the assay, the system named is L6. Kind of assay: Activation of AMPK in rat L6 cells assessed as phosphorylated protein level at 40 uM after 30 mins by Western blot analysis relative to arctigenin. Format: cell-based. In short, it runs like this:
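L6 myoblasts kept in DMEM + 10% FBS at 37 °C, 5% CO2, then differentiated to myotubes in DMEM + 2% horse serum once 90% confluent. Cells exposed to 40 µM compound for 30 min. Lysates (Tris-HCl pH 7.5, NaCl, Na3VO4, Triton X-100, protease inhibitors) immunoblotted for phospho-AMPK and total AMPK by chemiluminescence. Band intensity × area normalized to total AMPK; three independent experiments.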
In general terms: In western blotting, separated proteins are transferred to a membrane and probed.
In the case of `CCC(=O)Oc1ccc(C[C@H]2C(=O)OC[C@@H]2Cc2ccc(OC)c(OC)c2)cc1OC`, the fold change (FC) stood at 0.92.
With `COc1ccc(C[C@H]2COC[C@@H]2Cc2ccc(OC(=O)C3CCCCC3)c(OC)c2)cc1OC`, the fold change (FC) came to 0.23.
Turning to `COc1ccc(CC(=O)Oc2ccc(C[C@H]3C(=O)OC[C@@H]3Cc3ccc(OC)c(OC)c3)cc2OC)cc1OC`, the fold change (FC) was determined as 0.69.
Then `COc1ccc(C[C@H]2COC(=O)[C@@H]2Cc2ccc(OCCc3ccccc3Cl)c(OC)c2)cc1OC`, with 0.24; and `COc1ccc(C[C@H]2COC(=O)[C@@H]2Cc2ccc(OC(=O)c3ccc(C)cc3)c(OC)c2)cc1OC`, with 0.46.
As to `COc1ccc(C[C@H]2COC[C@@H]2Cc2ccc(OCCc3ccc(F)cc3)c(OC)c2)cc1OC`, the fold change (FC) was 0.97.
For `COc1ccc(C[C@H]2COC(=O)[C@@H]2Cc2ccc(OC(=O)c3ccc(F)cc3)c(OC)c2)cc1OC`, the fold change (FC) came out at 0.63.
Regarding `COc1ccc(CCOc2ccc(C[C@H]3C(=O)OC[C@@H]3Cc3ccc(OC)c(OC)c3)cc2OC)cc1OC`, the fold change (FC) is 0.93.
For `COc1ccc(C[C@H]2COC[C@@H]2Cc2ccc(OC(=O)c3ccc(F)cc3)c(OC)c2)cc1OC`, the fold change (FC) is 0.37.
In the case of `COc1ccc(CCOc2ccc(C[C@H]3COC[C@@H]3Cc3ccc(OC)c(OC)c3)cc2OC)cc1OC`, the fold change (FC) stood at 1.45.
`COc1ccc(C[C@H]2COC(=O)[C@@H]2Cc2ccc(OC(=O)c3cccnc3)c(OC)c2)cc1OC`: the fold change (FC) was found to be 0.87.
In the case of `COc1ccc(C[C@H]2COC(=O)[C@@H]2Cc2ccc(OC(=O)c3ccc(OC)c(OC)c3)c(OC)c2)cc1OC`, the fold change (FC) came to 0.3.
Take `COc1cc(C[C@H]2COC[C@@H]2Cc2ccc(OC)c(OC)c2)ccc1O`: the fold change (FC) is 0.49.
Turning to `COc1ccc(C[C@H]2COC(=O)[C@@H]2Cc2ccc(OC(C)C)c(OC)c2)cc1OC`, the fold change (FC) is 0.2.
The same measure for `CCOc1ccc(CCOc2ccc(C[C@H]3C(=O)OC[C@@H]3Cc3ccc(OC)c(OC)c3)cc2OC)cc1OCC`: 0.34.
The same measure for `COc1ccc(C[C@H]2COC(=O)[C@@H]2Cc2ccc(OCCc3ccc(F)cc3)c(OC)c2)cc1OC`: 0.35; for `COc1ccc(C[C@H]2COC[C@@H]2Cc2ccc(OC(C)=O)c(OC)c2)cc1OC`: 0.26; for `COc1ccc(CCOc2ccc(C[C@H]3C(=O)OC[C@@H]3Cc3ccc(OC)c(OC)c3)cc2OC)cc1`: 0.32.
As for `COc1ccccc1CCOc1ccc(C[C@H]2C(=O)OC[C@@H]2Cc2ccc(OC)c(OC)c2)cc1OC`, the fold change (FC) stood at 0.32.
`C/C=C/C(=O)Oc1ccc(C[C@H]2C(=O)OC[C@@H]2Cc2ccc(OC)c(OC)c2)cc1OC`: the fold change (FC) was 0.86.
As to `COc1cccc(CCOc2ccc(C[C@H]3C(=O)OC[C@@H]3Cc3ccc(OC)c(OC)c3)cc2OC)c1`, the fold change (FC) worked out at 0.69.
Consider `COc1ccc(C[C@H]2COC[C@@H]2Cc2ccc(OCCc3cc(OC)c(OC)c(OC)c3)c(OC)c2)cc1OC`, for which the fold change (FC) turned out to be 1.25.
`COc1ccc(CCCOc2ccc(C[C@H]3C(=O)OC[C@@H]3Cc3ccc(OC)c(OC)c3)cc2OC)cc1OC`: the fold change (FC) is 0.71.
The same measure for `COCCOc1ccc(C[C@H]2C(=O)OC[C@@H]2Cc2ccc(OC)c(OC)c2)cc1OC`: 0.17; for `COc1cc(CCOc2ccc(C[C@H]3COC[C@@H]3Cc3ccc(OC)c(OC)c3)cc2OC)cc(OC)c1`: 0.68.
Regarding `COc1ccc(C[C@H]2COC[C@@H]2Cc2ccc(OCC(=O)c3ccc(OC)c(OC)c3)c(OC)c2)cc1OC`, the fold change (FC) amounted to 0.66.
Take `COc1ccc(C[C@H]2COC[C@@H]2Cc2ccc(OC(=O)CC(C)C)c(OC)c2)cc1OC`: the fold change (FC) stood at 0.25.
In the case of `COc1cccc(CCOc2ccc(C[C@H]3COC[C@@H]3Cc3ccc(OC)c(OC)c3)cc2OC)c1`, the fold change (FC) came out at 1.33.
Regarding `CCCC(=O)Oc1ccc(C[C@H]2COC[C@@H]2Cc2ccc(OC)c(OC)c2)cc1OC`, the fold change (FC) worked out at 0.25.
Then `COc1ccc(C[C@H]2COC(=O)[C@@H]2Cc2ccc(OC(=O)CC(C)(C)C)c(OC)c2)cc1OC`, with 0.32; and `COc1cccc(C(=O)Oc2ccc(C[C@H]3C(=O)OC[C@@H]3Cc3ccc(OC)c(OC)c3)cc2OC)c1`, with 0.64; and `COc1ccc(C[C@H]2COC(=O)[C@@H]2Cc2ccc(OCCc3ccc(Cl)cc3)c(OC)c2)cc1OC`, with 0.26.
Regarding `COc1ccc(C[C@H]2COC(=O)[C@@H]2Cc2ccc(OC(=O)C(C)C)c(OC)c2)cc1OC`, the fold change (FC) came out at 0.82.
As to `CCCCC(=O)Oc1ccc(C[C@H]2C(=O)OC[C@@H]2Cc2ccc(OC)c(OC)c2)cc1OC`, the fold change (FC) worked out at 1.16.
For the compound `COc1ccc(C[C@H]2COC[C@@H]2Cc2ccc(OCCc3ccc(F)c(F)c3)c(OC)c2)cc1OC`, the fold change (FC) amounted to 0.91.
For `COc1ccc(C[C@H]2COC(=O)[C@@H]2Cc2ccc(OCCc3ccccc3)c(OC)c2)cc1OC`, the fold change (FC) was 0.2.
For `COc1ccc(C[C@H]2COC(=O)[C@@H]2Cc2ccc(OC(C)=O)c(OC)c2)cc1OC`, the fold change (FC) came to 1.11.
As to `CCOc1ccc(C[C@H]2C(=O)OC[C@@H]2Cc2ccc(OC)c(OC)c2)cc1OC`, the fold change (FC) turned out to be 0.14.
As for `CCc1cncc(CCOc2ccc(C[C@H]3COC[C@@H]3Cc3ccc(OC)c(OC)c3)cc2OC)c1`, the fold change (FC) is 0.64.
For the compound `COc1cc(CCOc2ccc(C[C@H]3C(=O)OC[C@@H]3Cc3ccc(OC)c(OC)c3)cc2OC)cc(OC)c1`, the fold change (FC) stood at 0.73.
`COc1ccc(C[C@H]2COC[C@@H]2Cc2ccc(OCCc3cccnc3)c(OC)c2)cc1OC`: the fold change (FC) was determined as 0.81.
In the case of `COc1ccc(COc2ccc(C[C@H]3C(=O)OC[C@@H]3Cc3ccc(OC)c(OC)c3)cc2OC)cc1OC`, the fold change (FC) stood at 0.36.
Then `COc1ccc(C[C@H]2COC(=O)[C@@H]2Cc2ccc(OCCc3ccc4c(c3)OCO4)c(OC)c2)cc1OC`, with 0.28; and `COc1ccc(C[C@H]2COC[C@@H]2Cc2ccc(OCCc3ccc(Cl)cc3)c(OC)c2)cc1OC`, with 0.79.
Take `COc1cccc(C(=O)Oc2ccc(C[C@H]3COC[C@@H]3Cc3ccc(OC)c(OC)c3)cc2OC)c1`: the fold change (FC) was found to be 0.82.
As to `COc1ccc(C(=O)Oc2ccc(C[C@H]3COC[C@@H]3Cc3ccc(OC)c(OC)c3)cc2OC)cc1`, the fold change (FC) was determined as 0.25.
The same measure for `CCCC(=O)Oc1ccc(C[C@H]2C(=O)OC[C@@H]2Cc2ccc(OC)c(OC)c2)cc1OC`: 0.94; for `COc1ccc(C[C@H]2COC[C@@H]2Cc2ccc(OC(=O)c3ccc(OC)c(OC)c3)c(OC)c2)cc1OC`: 0.82; for `COc1ccc(C[C@H]2COC(=O)[C@@H]2Cc2ccc(OC(=O)c3ccccc3)c(OC)c2)cc1OC`: 0.81.
For the compound `COc1ccc(C[C@H]2COC[C@@H]2Cc2ccc(OC(=O)c3ccco3)c(OC)c2)cc1OC`, the fold change (FC) stood at 0.41.
Then `COc1ccc(C(=O)Oc2ccc(C[C@H]3C(=O)OC[C@@H]3Cc3ccc(OC)c(OC)c3)cc2OC)cc1`, with 0.46; and `COc1ccc(C[C@H]2COC(=O)[C@@H]2Cc2ccc(OCCc3cc(OC)c(OC)c(OC)c3)c(OC)c2)cc1OC`, with 0.57; and `COc1ccc(CCCOc2ccc(C[C@H]3COC[C@@H]3Cc3ccc(OC)c(OC)c3)cc2OC)cc1OC`, with 0.97.
The same measure for `COc1ccc(C[C@H]2COC(=O)[C@@H]2Cc2ccc(OCCc3ccc(C(C)(C)C)cc3)c(OC)c2)cc1OC`: 0.09; for `COc1ccc(C[C@H]2COC(=O)[C@@H]2Cc2ccc(OCCc3ccccc3F)c(OC)c2)cc1OC`: 0.34; for `COc1ccc(CC(=O)Oc2ccc(C[C@H]3COC[C@@H]3Cc3ccc(OC)c(OC)c3)cc2OC)cc1OC`: 0.83.
Consider `COc1ccc(C[C@H]2COC(=O)[C@@H]2Cc2ccc(OC(=O)CC(C)C)c(OC)c2)cc1OC`, for which the fold change (FC) was found to be 0.48.
Regarding `COc1ccc(C[C@H]2COC[C@@H]2Cc2ccc(OC(=O)c3cccnc3)c(OC)c2)cc1OC`, the fold change (FC) is 0.71.
Turning to `COc1ccc(C[C@H]2COC(=O)[C@@H]2Cc2ccc(OC(=O)c3ccco3)c(OC)c2)cc1OC`, the fold change (FC) worked out at 0.69.
For `COc1ccc(CCOc2ccc(C[C@H]3COC[C@@H]3Cc3ccc(OC)c(OC)c3)cc2OC)cc1`, the fold change (FC) came to 0.9.
Turning to `COc1ccc(C[C@H]2COC(=O)[C@@H]2Cc2ccc(OC(=O)C3CC3)c(OC)c2)cc1OC`, the fold change (FC) stood at 0.62.
